The values that follow come from ChEMBL document CHEMBL1629675, “Novel inhibitor of Plasmodium histone deacetylase that cures P. berghei-infected mice” (Antimicrob Agents Chemother, 2009).

By IC50 is commonly meant the concentration at which inhibition is half-maximal.

The structures appear in SMILES notation.

Experiment [1] deals with Plasmodium falciparum. Description: Inhibition of HDAC in Plasmodium falciparum 3D7 by fluorescent activity assay. It counts as organism-based.
Experiment [2] relates to Plasmodium falciparum. Put plainly: Antimalarial activity against Plasmodium falciparum 7G8 assessed as parasite growth inhibition after 48 hrs by standard growth inhibition assay. It is filed as functional, organism-based.
Experiment [3] concerns Plasmodium falciparum. Description: Antimalarial activity against Plasmodium falciparum Dd2 assessed as parasite growth inhibition after 48 hrs by standard growth inhibition assay. It counts as functional, organism-based.
Experiment [4] concerns Plasmodium falciparum. Put plainly: Antimalarial activity against Plasmodium falciparum FCR3 assessed as parasite growth inhibition after 48 hrs by standard growth inhibition assay. It is filed as functional, FCR-3/Gambia.
The subject of experiment [5] is Plasmodium falciparum. Description: Antimalarial activity against chloroquine-sensitive Plasmodium falciparum 3D7 assessed as parasite growth inhibition after 48 hrs by standard growth inhibition assay. It counts as functional, organism-based.
The test system of experiment [6] is Plasmodium falciparum. Description: Antimalarial activity against Plasmodium falciparum HB3 assessed as parasite growth inhibition after 48 hrs by standard growth inhibition assay. It counts as functional, organism-based.
Experiment [7] has as its system Plasmodium falciparum. Put plainly: Antimalarial activity against sPlasmodium falciparum VS/1 assessed as parasite growth inhibition after 48 hrs by standard growth inhibition assay. It counts as functional.
For experiment [8], the system named is Plasmodium falciparum. Description: Antimalarial activity against chloroquine-resistant Plasmodium falciparum FCB1 assessed as parasite growth inhibition after 48 hrs by standard growth inhibition assay. It is filed as functional, organism-based, FcB1/Columbia. A digest of the protocol: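 Ring-stage cultures of P. falciparum (3D7, FCB1) in RBCs, 2% hematocrit, at 1% parasitemia, incubated 48 h at 37°C in 90% N2/5% O2/5% CO2 with compound; 0.1% Me2SO control, uninfected-RBC background. Parasitemia counted by FACS on 100,000 Sybr green-stained cells; accepted only if controls grew ≥3-fold. Growth inhibition from background-corrected ratio to control. Triplicate, repeated at least twice.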

Another experiment concerns the target Histone deacetylase. Put plainly: Inhibition of human HDAC in HeLa cells by fluorescent activity assay. It counts as cell-based.
[9] abbreviates: Plasmodium falciparum, 7G8, 48 h.
Where [10] appears, read: Plasmodium falciparum, Dd2, 48 h.
Where [11] appears, read: Plasmodium falciparum, FCR-3/Gambia, 48 h.
The mark [12] stands for this setting: Plasmodium falciparum, 3D7, 48 h.
The mark [13] stands for this setting: Plasmodium falciparum, HB3, 48 h.
Setting [14] is: Plasmodium falciparum, VS/1, 48 h.
The mark [15] stands for this setting: Plasmodium falciparum, FcB1/Columbia, 48 h.

Turning to `O=C(CCCCCCC(=O)Nc1ccc(-c2ccccc2)cc1)NO`, the IC50 came to 60 nM in the experiment with Plasmodium falciparum [1] (Plasmodium falciparum, 3D7); 100 nM with Plasmodium falciparum [2] (setting [9]); 85 nM with Plasmodium falciparum [3] (setting [10]); 115 nM in the experiment with Plasmodium falciparum [4] (setting [11]); 129 nM in the experiment with Plasmodium falciparum [5] (setting [12]); 110 nM with Plasmodium falciparum [6] (setting [13]). Further, the IC50 in the experiment on Plasmodium falciparum [7] (setting [14]) came to 115 nM; with Plasmodium falciparum [8] (setting [15]) it was 80 nM.

Take `Cl.Nc1cccc(-c2csc(NC(=O)CCCCCCC(=O)NO)n2)c1`: the half-inhibitory concentration (IC50) was determined as 50 nM in the experiment on Plasmodium falciparum [1]; 7.6 nM at Histone deacetylase; 10 nM with Plasmodium falciparum [2]; 12 nM in the experiment with Plasmodium falciparum [3]; 22 nM in the experiment with Plasmodium falciparum [4]; 30 nM with Plasmodium falciparum [5]. Also, the IC50 worked out at 20 nM with Plasmodium falciparum [6], 23 nM in the experiment on Plasmodium falciparum [7] and 15 nM in the experiment with Plasmodium falciparum [8].

Turning to `N[C@@H](Cc1ccccc1)C(=O)Nc1ccccc1-c1ccc(NC(=O)CCCCCCC(=O)NO)cc1`, the IC50 was 449 nM with Plasmodium falciparum [1] (Plasmodium falciparum, 3D7); 160 nM with Plasmodium falciparum [2] (setting [9]); 170 nM in the experiment on Plasmodium falciparum [3] (setting [10]); 150 nM in the experiment on Plasmodium falciparum [4] (setting [11]); 220 nM in the experiment on Plasmodium falciparum [5] (setting [12]); 180 nM in the experiment with Plasmodium falciparum [6] (setting [13]). Also, the IC50 came to 175 nM in the experiment with Plasmodium falciparum [7] (setting [14]) and 95 nM with Plasmodium falciparum [8] (setting [15]).

For `O=C(CCCCCCC(=O)Nc1nc(-c2ccccc2)cs1)NO`, the IC50 stood at 30 nM with Plasmodium falciparum [1] (Plasmodium falciparum, 3D7); 6.6 nM against Histone deacetylase; 8 nM in the experiment with Plasmodium falciparum [2] (setting [9]); 6 nM with Plasmodium falciparum [3] (setting [10]); 15 nM in the experiment with Plasmodium falciparum [5] (setting [12]); 7 nM in the experiment with Plasmodium falciparum [6] (setting [13]). The IC50 in the experiment with Plasmodium falciparum [7] (setting [14]) and in the experiment on Plasmodium falciparum [8] (setting [15]) was 6 nM in each case.
